According to ChEMBL document CHEMBL1122852, “Imidazo[1,5-d][1,2,4]triazines as potential antiasthma agents” (J Med Chem, 1985):

species on record: Homo sapiens; assay: Inhibitory activity against histamine release from antigen-challenged, sensitized human basophils; type: functional; conditions: Homo sapiens
Procedure, shortened: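 Histamine release was induced by antigen challenge of sensitized human basophils in vitro. Compounds were first screened at a single concentration. Those reducing release by more than 50% went on to concentration-response testing to estimate IC50. Values are given with standard error and number of experiments.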

`CCCc1nc(C)c2c(C(C)C)nnc(SC)n12` and `CCCc1nc(C)c2c(C(C)C)nnc(O)n12` cannot be ordered by IC50: greater than 48 µM for the first, greater than 48 µM for the second.

`CCCc1nc(C)c2n1C(SC)=NNC2c1ccccc1` (stereo not given) and `CCc1nc(C)c2c(-c3ccccc3)nnc(SC)n12` cannot be ordered by IC50: greater than 48 µM for the first, greater than 48 µM for the second.

Going from `Cc1nc(C(C)(C)C)n2c(O)nncc12` to `Cc1nc(CC(C)(C)C)n2c(O)nncc12`, the IC50 rises from 31 µM to greater than 48 µM. The first is the more potent here.

Compared with `C=CCn1ncc2c(C)nc(C(C)C)n2c1=O`, `C=CCn1ncc2c(C)nc(CCC)n2c1=O` is lower in IC50: greater than 48 µM for the first, 40 µM for the second. The second is the more potent here.

`CCO/C(O)=C\c1nncc2cncn12` and `CCOC(=O)C(C)Sc1nncc2cncn12` (stereo not given) cannot be ordered by IC50: greater than 48 µM for the first, greater than 48 µM for the second.

Compared with `CCc1nnc(O)n2c(C(C)(C)C)nc(C)c12`, `CCc1nnc(O)n2c(C)nc(C)c12` is higher in IC50: 26 µM for the first, greater than 48 µM for the second.

`Cc1ncn2c(NN)nncc12` and `CNc1nncc2c(C)ncn12` cannot be ordered by IC50: greater than 48 µM for the first, greater than 48 µM for the second.

`COCc1nc(C)c2c(C)nnc(O)n12` and `COCc1nc(Br)c2c(Br)nnc(O)n12` cannot be ordered by IC50: greater than 48 µM for the first, greater than 48 µM for the second.

`C=CCSc1nncc2cnc(CCC)n12` and `C=CCSc1nncc2cnc(COC)n12` cannot be ordered by IC50: greater than 48 µM for the first, 79 µM for the second.

`COc1ccc(-c2ncc3cnnc(O)n23)cc1` and `C=CCn1ncc2cnc(-c3ccc(OC)cc3)n2c1=O` cannot be ordered by IC50: greater than 48 µM for the first, greater than 48 µM for the second.

Compared with `CCCc1nc(C)c2c(C)nn(C)c(=O)n12`, `CCCc1nn(C)c(=O)n2c(CCC)nc(C)c12` is lower in IC50: greater than 48 µM for the first, 18 µM for the second. The second is the more potent here.

First: CCCc1nc(Br)c2c(Br)nnc(O)n12
Second: Oc1nnc(Br)c2c(Br)nc(Br)n12
The IC50 of the first is 1.8-fold higher: 48 µM for the first, 27 µM for the second. The second is the more potent here.

`Cc1ncn2c(Nc3cccs3)nncc12` and `Cc1ncn2c(Nc3cccnc3)nncc12` cannot be ordered by IC50: greater than 48 µM for the first, greater than 48 µM for the second.

`CNc1nncc2cncn12` and `CN(C)CCNc1nncc2cncn12` cannot be ordered by IC50: greater than 48 µM for the first, greater than 48 µM for the second.

`CCCc1nnc(S)n2c(CCC)nc(C)c12` and `CCCc1nc(C)c2c(CC)nnc(S)n12` cannot be ordered by IC50: greater than 48 µM for the first, greater than 48 µM for the second.

`CCc1nc(C)c2cnnc(SC)n12` and `CCCc1nc(C)c2cnnc(SC)n12` cannot be ordered by IC50: greater than 48 µM for the first, greater than 48 µM for the second.

Compared with `CCOC(=O)/C=C/CSc1nncc2cncn12`, `CC(C)CCSc1nncc2cncn12` is lower in IC50: greater than 48 µM for the first, 9 µM for the second.

`C=CCn1ncc2cnc(Cc3ccccc3)n2c1=O` and `Cn1ncc2cnc(Cc3ccccc3)n2c1=O` cannot be ordered by IC50: greater than 48 µM for the first, greater than 48 µM for the second.

`CCCc1nc(C)c2c(-c3ccccc3)nnc(Nc3cc[nH]n3)n12` and `Cc1nc(C(C)C)n2c(O)nnc(-c3ccccc3)c12` cannot be ordered by IC50: greater than 48 µM for the first, greater than 48 µM for the second.

`c1ncn2c(N3CCCCC3)nncc12` and `CN1CCN(c2nncc3cncn23)CC1` cannot be ordered by IC50: greater than 48 µM for the first, greater than 48 µM for the second.

`CCCc1nc(C)c2c(C)nn(CC(=O)c3ccccc3)c(=O)n12` and `CCCc1nc(C)c2c(C)nn(Cc3ccccc3)c(=O)n12` cannot be ordered by IC50: greater than 48 µM for the first, greater than 48 µM for the second.

`CCCOc1ccccc1-c1ncc2cnnc(O)n12` and `CCCc1ncc2cnnc(O)n12` cannot be ordered by IC50: greater than 48 µM for the first, greater than 48 µM for the second.

`CCCc1nc(C)c2c(C)nn(CC(O)CO)c(=O)n12` (stereo not given) and `CCCc1nc(C)c2c(C)nn(CC(=O)O)c(=O)n12` cannot be ordered by IC50: greater than 48 µM for the first, greater than 48 µM for the second.

`CCOC(=O)CSc1nncc2c(C)ncn12` and `CCOC(=O)CSc1nncc2cnc(C)n12` cannot be ordered by IC50: greater than 48 µM for the first, 52 µM for the second.

`Cc1nnc(S)n2cncc12` and `Cc1ncn2c(S)nncc12` cannot be ordered by IC50: greater than 48 µM for the first, greater than 48 µM for the second.

`CCCc1ncn2c(Nc3cc[nH]n3)nncc12` and `CCCc1ncn2c(SC)nncc12` cannot be ordered by IC50: greater than 48 µM for the first, greater than 48 µM for the second.

`CCCc1nc(C)c2cnnc(O)n12` and `CCc1nc(C)c2cnnc(O)n12` cannot be ordered by IC50: 56.8 µM for the first, greater than 48 µM for the second.

`CCCc1ncc2c(C)nnc(SC)n12` and `CCCc1ncc2c(C)nnc(S)n12` cannot be ordered by IC50: greater than 48 µM for the first, greater than 48 µM for the second.

`COCc1ncc2cnnc(S)n12` and `COCc1ncc2cnnc(NCCN(C)C)n12` cannot be ordered by IC50: greater than 48 µM for the first, greater than 48 µM for the second.

`CCCc1nc(C)c2cnn(CC3CC3)c(=O)n12` and `CCCc1nc(C)c2cnn(CC)c(=O)n12` cannot be ordered by IC50: greater than 48 µM for the first, greater than 48 µM for the second.

`CC(=O)N(C1=NNCC1)c1nncc2c(C)ncn12` and `Cc1ncn2c(N(C)C)nncc12` cannot be ordered by IC50: greater than 48 µM for the first, greater than 48 µM for the second.

`Cc1nnc(S)n2c(C)nc(C)c12` and `CSc1nnc(C)c2c(C)nc(C)n12` cannot be ordered by IC50: greater than 48 µM for the first, greater than 48 µM for the second.

`CCOC(=O)Cn1ncc2c(C)ncn2c1=O` and `CCOC(=O)Cn1ncc2cncn2c1=O` cannot be ordered by IC50: greater than 48 µM for the first, greater than 48 µM for the second.

`CCCCCCCCCCCCCCCCCc1ncc2cnnc(S)n12` and `CCCc1ncc2cnnc(SC)n12` cannot be ordered by IC50: greater than 48 µM for the first, greater than 48 µM for the second.

`Cc1nc(-c2ccccc2)n2c(S)nncc12` and `Sc1nncc2cnc(-c3ccccc3)n12` cannot be ordered by IC50: greater than 48 µM for the first, greater than 48 µM for the second.

`CCCc1nc(C)c2cnnc(SCC(=O)OCC)n12` and `CCCc1nc(C)c2cnn(CC(=O)OCC)c(=O)n12` cannot be ordered by IC50: greater than 48 µM for the first, greater than 48 µM for the second.

`CCCc1nc(C)c2cnn(C/C=C/C(=O)OCC)c(=O)n12` and `CCc1nc(C)c2cnn(CC)c(=O)n12` cannot be ordered by IC50: greater than 48 µM for the first, 75.6 µM for the second.

`CCc1nc(C)c2cnnc(S)n12` and `Cc1nc(C)n2c(S)nncc12` cannot be ordered by IC50: greater than 48 µM for the first, greater than 48 µM for the second.

Going from `Oc1nnc(-c2ccccc2)c2cncn12` to `CSc1nnc(-c2ccccc2)c2cncn12`, the IC50 rises from 19 µM to greater than 48 µM.

`C=CCn1ncc2cnc(C)n2c1=O` and `C=CCn1ncc2cnc(C)n2c1=S` cannot be ordered by IC50: greater than 48 µM for the first, greater than 48 µM for the second.

Going from `c1nc(Nc2nncc3cncn23)n[nH]1` to `c1ccc(CNc2nncc3cncn23)cc1`, the IC50 rises from 46 µM to greater than 48 µM.

`CCCc1nnc(SC)n2c(CCC)nc(C)c12` and `CCCc1nc(C)c2c(CC)nnc(SC)n12` cannot be ordered by IC50: greater than 48 µM for the first, greater than 48 µM for the second.

`CCn1ncc2cncn2c1=S` and `C=CCn1ncc2cncn2c1=O` cannot be ordered by IC50: greater than 48 µM for the first, greater than 48 µM for the second.

`C=CCSc1nncc2cnc(C)n12` and `C=CCSc1nncc2c(C)nc(C)n12` are within 1.5-fold of each other in IC50: 61 µM for the first, 59 µM for the second.

`c1ncn2c1C(NC1CCCC1)NN=C2NC1CCCC1` (stereo not given) and `c1ncn2c(NC34CC5CC(CC(C5)C3)C4)nncc12` cannot be ordered by IC50: greater than 48 µM for the first, greater than 48 µM for the second.

`C=CCSc1nncc2c(CC)ncn12` and `CSc1nncc2c(C)ncn12` cannot be ordered by IC50: greater than 48 µM for the first, greater than 48 µM for the second.

`Cc1ncn2c(O)nncc12` and `CC(C)c1ncn2c(O)nncc12` cannot be ordered by IC50: greater than 48 µM for the first, greater than 48 µM for the second.

`CCCc1nnc(O)n2c(C)ncc12` and `CCCc1ncc2c(C)nnc(O)n12` cannot be ordered by IC50: greater than 48 µM for the first, greater than 48 µM for the second.

Compared with `c1ccc(-c2cn[nH]c2Nc2nncc3cncn23)cc1`, `c1coc(CNc2nncc3cncn23)c1` is higher in IC50: 10 µM for the first, greater than 48 µM for the second. The first is the more potent here.

`CSc1nncc2c(C)nc(C(C)C)n12` and `Cc1nc(C(C)C)n2c(O)nncc12` cannot be ordered by IC50: greater than 48 µM for the first, greater than 48 µM for the second.

First: CCCc1nc(C)c2c(C)nnc(S)n12
Second: C=C=Cn1nc(C)c2c(C)nc(CCC)n2c1=O
The IC50 of the first is lower: 45 µM for the first, greater than 48 µM for the second.

`COCc1nc(Br)c2cnnc(O)n12` and `Cc1nc(Cc2ccccc2)n2c(O)nncc12` cannot be ordered by IC50: greater than 48 µM for the first, greater than 48 µM for the second.

`C=CCn1ncc2cnc(COC)n2c1=O` and `CCOC(=O)Cn1ncc2cnc(COC)n2c1=O` cannot be ordered by IC50: greater than 48 µM for the first, greater than 48 µM for the second.

First: CCCc1nc(C)c2c(C)nn(CC(=O)OCC)c(=O)n12
Second: C=CCn1nc(CCC)c2c(C)nc(CCC)n2c1=O
The IC50 of the first is higher: greater than 48 µM for the first, 29 µM for the second. The second is the more potent here.

`c1ccc(C(c2ccccc2)N2CCN(c3nncc4cncn34)CC2)cc1` and `C=CCn1ncc2c(Br)nc(Cc3ccccc3)n2c1=O` cannot be ordered by IC50: greater than 48 µM for the first, greater than 48 µM for the second.

`Cc1ncc2cnnc(O)n12` and `CC(C)(C)c1ncc2cnnc(O)n12` cannot be ordered by IC50: greater than 48 µM for the first, greater than 48 µM for the second.

`CCCc1nc(C)c2c(C3CC3)nnc(O)n12` and `C=CCn1ncc2c(Br)nc(CCC)n2c1=O` cannot be ordered by IC50: greater than 48 µM for the first, greater than 48 µM for the second.

`COCc1ncc2n1C(NCCN(C)C)NN=C2NCCN(C)C` (stereo not given) showed an IC50 greater than 48 µM.
